# Compound activity deposited in PubChem by several laboratories.
# A selection: hits, their analogues and other compounds. The true share with any hit is near 0.63%.
# GSK3B inh: human GSK3beta kinase inhibitors, primary screen, biochemical, cell-free homogeneous, HTS. Glycogen synthase kinase-3 beta (Homo sapiens), P49841. GST-GSK3beta kinase, ADP-Glo luminescence, 60 min; stronger effect = lower value. activity score (negative = inhibition), % at 10 µM. 300,000 tested, 0.038% active;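 active = more than half of replicate wells score below -50%, meaning over 50% inhibition versus plate controls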;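 note: 0% = median DMSO wells and -100% = median GW8510 positive control wells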
#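 test system = GST-tagged human GSK3beta kinase, cell-free | reagent = 25 µM ATP with peptide substrate | dosing = one dose of 10 µM per compound | schedule = 60 min reaction, RT | detection = luminescent ADP-Glo measurement of ADP formed | control set = DMSO neutral wells and GW8510 at 20 µM as positive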
# MT1-MMP act inh: blockers of MT1-MMP proenzyme processing, primary screen, HT1080 RFP-PRO-GFP cells, GFP/RFP fluorescence; Matrix metalloproteinase-14 (Homo sapiens), P50281; GFP/RFP ratio fluorescence, overnight; percent of plate control window, DMSO zero; GFP/RFP ratio change, % at 20 µM; 360,000 tested, 0.061% active; AID 651647, 2012;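 active = GFP/RFP ratio change of at least 30% with cell ATP level not reduced by more than half and red fluorescence within 50% of control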
#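 Read-out: GFP/RFP fluorescence ratio; Test system: RFP-PRO-GFP reporter HT1080 cells; Compound dosing: single-point 20 µM compound, 1% DMSO; Times: overnight compound exposure at 37 °C.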
# GSK3 alpha inh: blockers of GSK3A enzyme activity – biochemical, luminescence, cell-free homogeneous, HTS, primary screen; Glycogen synthase kinase-3 alpha (Homo sapiens), P49840; GSK-3 alpha kinase, ADP-Glo luminescence, 60 min; inhibition, % at 10 µM; 320,000 tested, 0.1% active;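 active = more than half of replicates show inhibition above 20%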;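 note: GST-tagged GSK-3 alpha with peptide substrate and 25 µM ATP; 0% = DMSO neutral wells and 100% = GW8510 positive control wells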
# STK33 inh: inhibitors of purified STK33 kinase, primary screen, biochemical, ADP-Glo luminescence, homogeneous, cell-free; MBP phosphorylation; 320,000 tested, 0.073% active; inhibition, % at 10 µM; AID 2661, 2010;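 active = inhibition at or above 25%, using the most active replicate where run in duplicate; inactive = inhibition below 25%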
# Pemphigus Ab inh: inhibitors of pemphigus antibody binding to DSG3, primary screen, biochemical, bead-based, flow cytometry, scFv-GFP | DSG3-coupled beads, scFv-anti-DSG3-GFP binding; stronger effect = lower value | binding (percent of control), % at 10 µM | 310,000 tested, 0.48% active | AID 588358, 2011;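 active = binding more than 3 SD below its plate's average and above zero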;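 note: hits lower antibody fragment binding to DSG3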
# Target sequence (P32926 whole entry, looked up, the tested form may be a part): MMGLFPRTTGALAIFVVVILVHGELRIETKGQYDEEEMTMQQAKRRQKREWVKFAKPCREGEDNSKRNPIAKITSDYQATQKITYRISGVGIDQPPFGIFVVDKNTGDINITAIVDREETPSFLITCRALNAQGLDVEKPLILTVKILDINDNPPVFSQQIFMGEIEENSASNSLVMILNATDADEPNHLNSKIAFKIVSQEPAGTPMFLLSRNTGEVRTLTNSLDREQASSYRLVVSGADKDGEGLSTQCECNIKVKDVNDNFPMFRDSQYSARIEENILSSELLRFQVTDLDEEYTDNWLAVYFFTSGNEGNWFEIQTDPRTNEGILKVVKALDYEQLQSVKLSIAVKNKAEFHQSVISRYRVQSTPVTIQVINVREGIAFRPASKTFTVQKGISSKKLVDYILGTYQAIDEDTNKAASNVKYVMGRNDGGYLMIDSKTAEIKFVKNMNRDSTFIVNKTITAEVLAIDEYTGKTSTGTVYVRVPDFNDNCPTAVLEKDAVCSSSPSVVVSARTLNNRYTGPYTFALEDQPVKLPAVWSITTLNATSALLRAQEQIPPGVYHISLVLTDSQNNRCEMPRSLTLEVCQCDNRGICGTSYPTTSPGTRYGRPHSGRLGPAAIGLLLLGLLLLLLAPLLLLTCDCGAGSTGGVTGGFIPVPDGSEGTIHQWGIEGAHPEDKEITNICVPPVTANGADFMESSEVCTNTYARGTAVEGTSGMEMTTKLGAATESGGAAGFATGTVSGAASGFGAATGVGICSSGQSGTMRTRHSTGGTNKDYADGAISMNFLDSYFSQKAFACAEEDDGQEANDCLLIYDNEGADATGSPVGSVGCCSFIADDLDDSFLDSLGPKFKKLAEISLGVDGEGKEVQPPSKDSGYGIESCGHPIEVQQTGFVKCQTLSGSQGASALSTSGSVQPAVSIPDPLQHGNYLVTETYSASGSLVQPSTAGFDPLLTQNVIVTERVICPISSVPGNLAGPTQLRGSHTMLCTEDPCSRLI
# * = called active by the depositor; · = no result given.
SMILES,GSK3B inh,MT1-MMP act inh,GSK3 alpha inh,STK33 inh,Pemphigus Ab inh
C/C(=N/Nc1ccnc2cc(Cl)ccc12)c1ccc(O)cc1,0,5,0,32*,105
CCCCCCCCCC[N+](C)(C)CC/C=C1/c2ccccc2Sc2ccc(Cl)cc21,-6,-28,5,32*,104
Cc1cc(O)c2c(c1O)C(=O)[C@]13C(=C2O)C(=O)[C@@H]2[C@@H](O)[C@H]1[C@@H]1[C@H](O)[C@H]3C(=O)C3=C(O)c4c(O)cc(C)c(O)c4C(=O)[C@]312,·,-15,·,·,-15*
O=C1COc2ccc(C(=O)COC(=O)CCCOc3ccccc3)cc2N1,·,-3,·,·,82*
COc1ccccc1C#Cc1cnc2c(c1)C(=O)N([C@H](C)CO)C[C@@H](C)[C@@H](CN(C)C(=O)c1ccc3c(c1)OCO3)O2,·,2,·,·,112
CCc1ccc(OCC(=O)c2c(O)c3ccccc3oc2=O)cc1,2,-2,-4,-1,50*
Cn1cc(Cc2ccc(C(=O)NC34CC5CC(CC(C5)C3)C4)cn2)c2ccccc21,·,2,·,·,·
O=C(NCCCN1CCOCC1)c1cc2nc(-c3ccco3)cc(C(F)(F)F)n2n1,-2,2,-1,-1,33*
COc1ccc(C(=O)c2sc(Nc3ccccc3F)nc2N)cc1,-19,-5,56*,3,95
COc1cccc(Nc2nc(C(N)C3CCCCC3)cs2)n1 (stereo unspecified),·,-8,·,·,·
CCCCCCN1C=CC(=C2C(=O)c3ccccc3C2=O)C=C1,-5,-5,-3,-1,107
COc1ccc(OC)c(CN2CCN(C(=O)c3cccc(S(=O)(=O)N(C)c4ccccc4)c3)CC2)c1,·,-2,·,·,106
O=C1OCCC1=COCCCCCCOC=C1CCOC1=O,·,-4,·,·,102
O=c1c(O)cccc2cc(O)c(O)c(O)c12,0,-6,24,5,33*
O=C(c1ccco1)N1CCN(Cc2ccccc2Br)CC1,0,3,-1,0,72*
C[C@@H]1O[C@H](CCc2cccc(Cl)c2)CC2=C1C(=O)OC(C)(C)O2,·,-4,·,·,·
COc1cc(NC(=O)COc2ccccc2Cl)ccc1NC(=O)c1cccs1,6,·,-1,-1,6.8*
Cc1ccc(CSc2nnc(Nc3ccc(C)cc3)s2)cc1,2,-1,6,1,67*
O=C(Oc1cccc(C(=S)N2CCOCC2)c1)c1ccccc1,0,-3,-1,-1,-24*
O=C(NCCNC(=O)c1ccc(-c2cc(Cl)ccc2Cl)o1)c1cnccn1,·,3,·,·,106
C[C@@H]1CN([C@H](C)CO)C(=O)CCCn2nncc2CO[C@H]1CN(C)Cc1ccccc1,·,1,·,·,·
Cc1ccnc(NC(=O)C(C)n2cc([N+](=O)[O-])cn2)c1 (stereo unspecified),-74*,-10,25,-2,·
COC(=O)[C@]12CCCCC=C1N(Cc1cccc3ccccc13)C(=O)[C@H](CC(=O)NCCC(C)C)C2,·,-18,·,·,·
COc1cc(-c2nnc(SCc3c(F)cccc3Cl)o2)cc(OC)c1OC,-3,0,-2,-2,121
CCCCn1nnnc1C(c1cccc2ccccc12)N1CCN(C/C=C/c2ccccc2)CC1 (stereo unspecified),·,-4,·,·,·
SMILES,GSK3B inh,MT1-MMP act inh,GSK3 alpha inh,STK33 inh,Pemphigus Ab inh
CCCCCCNC(=O)c1cc(S(=O)(=O)N2CCc3ccccc32)ccc1F,-2,0,8,1,87*
CCC(/C=C1\Sc2ccc(OC)cc2N1CCO)=C\c1sc2ccc(OC)cc2[n+]1CCO,·,49,2,-1,-40*
CC(=O)Nc1cccc(-c2csc(Nc3ccccn3)n2)c1,-5,4,1,4,70*
O=C1Nc2ccccc2N(C(=O)c2ccc(-c3ccccc3)cc2)C1c1nc2ccccc2[nH]1 (stereo unspecified),·,2,·,·,·
O=C(O)c1ccccc1NS(=O)(=O)c1ccc2c3c(cccc13)C(=O)N2,5,-3,·,-1,102
COc1ccc(NC(=O)c2ccc3c(c2)C(=O)N(Cc2ccncc2)C3=O)cc1S(N)(=O)=O,·,3,-5,-2,69*
CCOc1ccc(N(CC(=O)NCCSCc2ccco2)S(=O)(=O)c2ccc(C)cc2)cc1,1,-3,-3,-2,81*
O=C(N/N=C/c1ccc(F)cc1)c1cc(-c2ccco2)nc2ccccc12,2,-4,-1,1,28*
CCc1nc2ccc(C(=O)NCc3ccc(OC)cc3)cn2c1N(C)CCC(C)C,·,-6,·,·,·
O=C(CCn1c(=S)[nH]c2ccccc2c1=O)Nc1cccc(Cl)c1,-3,3,0,-2,81
CSc1nc(=S)n(Cc2ccccc2)c(C)c1C(C)=O,1,-1,-3,-1,127
CCCCCCCCCCC[N+](C)(C)CC/C=C1/c2ccccc2Sc2ccc(Cl)cc21,-5,-24,6,31*,108
O=C(NCc1ccccc1)C(C1CC1)n1c(-c2cccs2)nc2ccccc21 (stereo unspecified),·,1,·,·,·
Nc1nc(NCCCN2CCOCC2)nc(Nc2cccc(F)c2)c1[N+](=O)[O-],-71*,-3,57*,-3,·
COc1ccccc1CN(C)C[C@@H]1OCc2cnnn2CCCC(=O)N([C@@H](C)CO)C[C@H]1C,·,-2,·,·,101
CCCC1=C(C(=O)OCC)C(c2sccc2C)n2ncnc2N1 (stereo unspecified),-34,0,78*,1,106
COC1=CC(C)C2CC3OC(O)CC4C(C)=C(OC)C(=O)C(C2(C)C1=O)C34C (stereo unspecified),·,9,·,·,·
O=C(c1ccc2c3n(nc2c1)-c1ccccc1CO3)N1CCCCC1,-19,2,32,27*,97
COc1ccc(C(C)NC(=O)C2CCN(CCOc3ccc(Cl)cc3Cl)CC2)cc1OC (stereo unspecified),·,1,·,·,·
O=c1cc(-c2ccccc2)oc2cc(O)c(O)c(O)c12,·,-9,·,·,97
CCN1/C(=C/C=C/c2sc3ccccc3[n+]2CC)Sc2ccccc21,3,48,31,3,-10*
CCn1c2ccccc2c(=O)c2ccccc21,-18,-5,10,31*,107
CCCN(C(=O)c1cc(-c2ccco2)nc2ccccc12)c1c(N)n(Cc2ccccc2)c(=O)[nH]c1=O,-2,2,-2,0,87*
Nc1nc(Nc2ccccc2)sc1C(=O)c1ccccc1,-71*,-3,92*,12,105
O=C(/C=C/c1ccc(Cl)cc1)NCc1cccs1,6,·,-1,-2,99
